The values below come from publication PMC7677148 (European Journal of Drug Metabolism and Pharmacokinetics, 2020).

Molecules are shown by their SMILES. Like-named read-outs stand apart in the source and are kept apart here. Where only a bound is given, the exact number is not on record here.

Data set [1] has as its target T1, OATP1B1 (Homo sapiens, UniProt Q9Y6L6).
T1 sequence (Q9Y6L6 1-691): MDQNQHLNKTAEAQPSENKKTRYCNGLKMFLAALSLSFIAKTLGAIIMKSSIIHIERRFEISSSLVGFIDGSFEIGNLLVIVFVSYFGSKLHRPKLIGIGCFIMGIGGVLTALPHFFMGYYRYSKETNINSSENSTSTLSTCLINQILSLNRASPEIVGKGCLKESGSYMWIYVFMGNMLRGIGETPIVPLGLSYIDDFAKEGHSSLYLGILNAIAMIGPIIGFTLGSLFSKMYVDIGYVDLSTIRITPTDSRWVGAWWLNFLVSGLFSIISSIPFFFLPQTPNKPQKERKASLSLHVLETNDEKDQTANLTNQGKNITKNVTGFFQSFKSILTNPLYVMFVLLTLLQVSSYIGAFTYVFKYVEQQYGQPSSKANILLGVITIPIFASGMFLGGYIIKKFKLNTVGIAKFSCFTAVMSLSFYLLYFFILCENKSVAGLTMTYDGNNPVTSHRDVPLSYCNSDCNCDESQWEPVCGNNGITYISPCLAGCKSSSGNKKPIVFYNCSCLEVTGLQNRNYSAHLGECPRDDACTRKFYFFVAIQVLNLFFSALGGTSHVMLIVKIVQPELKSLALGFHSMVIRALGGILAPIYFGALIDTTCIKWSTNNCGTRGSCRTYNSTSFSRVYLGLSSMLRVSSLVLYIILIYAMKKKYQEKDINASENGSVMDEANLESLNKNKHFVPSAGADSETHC
Description: OATP1B1 inhibition assay. The data set is classed as cell-based. A digest of the protocol: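 Stably transfected OATP1B1- or OATP1B3-HEK293 cells and empty-vector HEK293 control, grown in DMEM/10% FCS with G418. Cells exposed 10 min at 37 °C to 2.5 µM 8-FcA ± test compound (0.1–100 µM, in PBS/2% FCS). After washing, median intracellular fluorescence read by flow cytometry (30,000 cells, viable gate). With/without-inhibitor ratio normalised to control line. 8 replicates/concentration, 3–5 experiments. Four-parameter fit gives IC50. Rifampicin control.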

Data set [2] concerns the target T2, OATP1B3 (Homo sapiens, UniProt Q9NPD5).
T2 sequence (Q9NPD5 1-702): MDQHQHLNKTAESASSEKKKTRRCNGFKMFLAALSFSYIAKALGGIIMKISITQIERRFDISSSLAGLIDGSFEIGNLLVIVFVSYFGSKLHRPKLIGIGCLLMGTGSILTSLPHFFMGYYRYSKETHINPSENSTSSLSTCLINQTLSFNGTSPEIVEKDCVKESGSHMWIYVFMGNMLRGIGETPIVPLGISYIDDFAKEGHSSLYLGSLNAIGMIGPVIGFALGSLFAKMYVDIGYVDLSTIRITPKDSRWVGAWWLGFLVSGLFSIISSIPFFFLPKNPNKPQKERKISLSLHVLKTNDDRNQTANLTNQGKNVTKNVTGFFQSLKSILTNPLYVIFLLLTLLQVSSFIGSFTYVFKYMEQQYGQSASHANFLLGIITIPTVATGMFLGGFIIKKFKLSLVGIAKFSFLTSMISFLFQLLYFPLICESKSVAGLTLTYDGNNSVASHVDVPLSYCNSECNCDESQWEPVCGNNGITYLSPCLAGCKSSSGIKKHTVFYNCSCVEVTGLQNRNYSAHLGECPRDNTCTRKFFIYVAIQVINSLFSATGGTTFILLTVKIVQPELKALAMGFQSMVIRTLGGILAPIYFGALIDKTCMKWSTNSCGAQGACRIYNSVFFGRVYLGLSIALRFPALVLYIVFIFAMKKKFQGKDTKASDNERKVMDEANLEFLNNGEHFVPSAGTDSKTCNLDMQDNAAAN
Kind of data set: OATP1B3 inhibition assay. The data set is classed as cell-based.

In data set [3] the target is T3, OATP2B1 (Homo sapiens, UniProt O94956).
T3 sequence (O94956 1-709): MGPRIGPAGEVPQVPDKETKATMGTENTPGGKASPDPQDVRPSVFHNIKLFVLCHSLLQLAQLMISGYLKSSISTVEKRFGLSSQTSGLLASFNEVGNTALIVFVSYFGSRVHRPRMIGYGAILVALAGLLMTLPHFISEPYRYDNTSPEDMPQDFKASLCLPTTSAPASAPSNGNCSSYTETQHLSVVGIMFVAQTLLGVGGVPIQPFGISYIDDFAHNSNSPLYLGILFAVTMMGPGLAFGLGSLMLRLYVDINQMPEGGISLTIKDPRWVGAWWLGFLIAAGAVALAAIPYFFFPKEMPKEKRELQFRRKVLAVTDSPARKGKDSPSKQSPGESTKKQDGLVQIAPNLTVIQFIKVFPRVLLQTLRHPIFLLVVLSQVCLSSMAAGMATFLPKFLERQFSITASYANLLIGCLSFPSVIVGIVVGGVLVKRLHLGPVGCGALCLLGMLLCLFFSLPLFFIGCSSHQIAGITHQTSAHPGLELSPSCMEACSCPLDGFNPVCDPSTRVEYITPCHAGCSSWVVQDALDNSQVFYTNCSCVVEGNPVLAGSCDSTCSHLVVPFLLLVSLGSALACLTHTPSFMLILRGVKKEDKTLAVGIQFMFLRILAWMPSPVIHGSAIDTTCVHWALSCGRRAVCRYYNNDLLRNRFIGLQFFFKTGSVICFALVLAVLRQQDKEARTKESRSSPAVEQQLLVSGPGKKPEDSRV
Description: OATP2B1 inhibition assay. Type of data set: cell-based. A digest of the protocol:
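HEK293 cells with tetracycline-inducible OATP2B1, grown in DMEM/Ham's F12/10% FCS and induced with 1 µg/ml tetracycline 72 h before assay. Substrate 1 µM DBF ± test compound (0.1–100 µM, in PBS/2% FCS), 10 min at 37 °C. After washing, median intracellular fluorescence read by flow cytometry. Normalised to non-induced cells. 8 replicates/concentration, 3–5 experiments. IC50 from four-parameter fit. Naringin control inhibitor.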

The conditions of data set [4]: rats; cited from earlier work.
The target in data set [5] is T1, OATP1B1. Conditions: read-out: OATP1B1 IC50; control inhibitor; 8-FcA uptake; cited from earlier work.
The target of data set [6] is T2, OATP1B3. The note with it: read-out: OATP1B3 IC50; control inhibitor; 8-FcA uptake; cited from earlier work.

One may read the IC50 as the midpoint of a concentration-inhibition curve. `COc1ccc(-c2cc(=O)c3c(OC)c(OC)c(OC)cc3o2)cc1OC` [Sinensetin, sinensetin]: the IC50 in data set [1] was 8 ± 2.6 µM; in data set [2], 21.1 ± 3.4 µM; in data set [3], 5.4 ± 0.6 µM. Besides, the “potency for OATP1B3 relative to rifampicin” value in data set [2] (comparison of IC50 values) is on record as “about ten times lower”.
By bioavailability is commonly meant the share of a dose that reaches the circulation, judged against a reference dose that is usually intravenous. On to `COc1ccc(-c2cc(=O)c3c(OC)c(OC)c(OC)c(OC)c3o2)cc1OC` [Nobiletin, nobiletin], for which the values for the IC50 in data set [1], in data set [2] and in data set [3] were 2.1 ± 0.7 µM, 6.6 ± 0.4 µM and 1.6 ± 0.4 µM, respectively. In addition, the bioavailability in data set [4] was 36%.
As for `CO[C@H]1/C=C/O[C@@]2(C)Oc3c(C)c(O)c4c(O)c(c(/C=N/N5CCN(C)CC5)c(O)c4c3C2=O)NC(=O)/C(C)=C\C=C\[C@H](C)[C@H](O)[C@@H](C)[C@@H](O)[C@@H](C)[C@H](OC(C)=O)[C@@H]1C` [Rifampicin, rifampicin], the IC50 in data set [5] and in data set [6] was roughly 2 µM each time.
`C[C@@H]1O[C@@H](OC[C@H]2O[C@@H](Oc3cc(O)c4c(c3)O[C@H](c3ccc(O)cc3)CC4=O)[C@H](O)[C@@H](O)[C@@H]2O)[C@H](O)[C@H](O)[C@H]1O` [Narirutin, narirutin]: the IC50 in data set [1] was greater than 100 µM; in data set [2], greater than 100 µM; in data set [3], 14.2 ± 3.5 µM.
Consider `COc1ccc(-c2cc(=O)c3c(OC)c(OC)c(OC)c(OC)c3o2)cc1` [Tangeretin, tangeretin], for which the IC50 in data set [1] was 4.8 ± 1.7 µM; in data set [2], 5.6 ± 1 µM; in data set [3] it was 1.6 ± 0.8 µM. Also, the bioavailability in data set [4] is listed as 27%.
Turning to `C[C@@H]1O[C@@H](O[C@H]2[C@H](Oc3cc(O)c4c(c3)O[C@H](c3ccc(O)cc3)CC4=O)O[C@H](CO)[C@@H](O)[C@@H]2O)[C@H](O)[C@H](O)[C@H]1O` [Naringin, naringin, reference compound], the figures for the IC50 in data set [1], in data set [2] and in data set [3] were greater than 100 µM, greater than 100 µM and 6.9 ± 1.4 µM, respectively.
